Data published in ChEMBL document CHEMBL1629563, “Pharmacokinetic and safety evaluation of BILR 355, a second-generation nonnucleoside reverse transcriptase inhibitor, in healthy volunteers” (Antimicrob Agents Chemother, 2008).

Experiments:
[1] = Apparent oral clearance in healthy human at 25 mg, po administered as single dose; assay type: ADME, organism-based; conditions: in vivo
How it was run: (§1)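 Healthy male volunteers, six active plus two placebo per dose group, single oral dose in PEG solution with 200 ml water after overnight fast; breakfast 60 to 90 min post-dose. EDTA plasma sampled predose to 144 h. Assayed by validated LC-MS/MS after protein precipitation. Noncompartmental analysis, AUC by linear up/log down trapezoidal rule; Vss = CL/F·(MRTp.o. − 1/Ka).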

Homo sapiens [2] = test: Toxicity in healthy human assessed as occurrence of maculopapular rash at 5 mg, po administered as single dose relative to control; assay type: organism-based; conditions: in vivo
Homo sapiens [3] = test: Toxicity in healthy human assessed as occurrence of frequent bowel movements at 12.5 mg, po administered as single dose relative to control; assay type: organism-based; conditions: in vivo
Homo sapiens [4] = test: Toxicity in healthy human assessed as occurrence of flatulence at 1 mg, po administered as single dose relative to control; assay type: organism-based; conditions: in vivo
Homo sapiens [5] = test: Toxicity in healthy human assessed as occurrence of maculopapular rash at 100 mg, po administered as single dose relative to control; assay type: organism-based; conditions: in vivo
[6] = Renal clearance in healthy human at 75 mg, po administered as single dose coadministered with 100 mg of ritonavir by high-pressure liquid chromatography-tandem mass spectrometry/mass spectrometry method; assay type: ADME, organism-based, Kidney; conditions: in vivo, read-out: CL_renal (converted)
Homo sapiens [7] = test: Ratio of Cmax in human at 12.5 mg, po in presence of 100 mg of ritonavir to Cmax in human at 12.5 mg, po; assay type: ADME, organism-based; conditions: in vivo
Homo sapiens [8] = test: Toxicity in healthy human assessed as occurrence of herpes simplex at 100 mg, po administered as single dose relative to control; assay type: organism-based; conditions: in vivo
Homo sapiens [9] = test: Toxicity in healthy human assessed as occurrence of palpitations at 50 mg, po administered as single dose relative to control; assay type: organism-based; conditions: in vivo
[10] = Half life in healthy human at 50 mg, po administered as single dose coadministered with 100 mg of ritonavir; assay type: ADME, organism-based; conditions: in vivo
[11] = Renal clearance in healthy human at 50 mg, po administered as single dose coadministered with 100 mg of ritonavir by high-pressure liquid chromatography-tandem mass spectrometry/mass spectrometry method; assay type: ADME, organism-based, Kidney; conditions: in vivo, read-out: CL_renal (converted)
Homo sapiens [12] = test: Toxicity in healthy human assessed as occurrence of maculopapular rash at 62.5 mg, po administered as single dose coadministered with 100 mg of ritonavir; assay type: organism-based; conditions: in vivo
[13] = Renal clearance in healthy human at 5 mg, po administered as single dose coadministered with 100 mg of ritonavir by high-pressure liquid chromatography-tandem mass spectrometry/mass spectrometry method; assay type: ADME, organism-based, Kidney; conditions: in vivo, read-out: CL_renal (converted)
[14] = AUC (0 to infinity) in healthy human at 62.5 mg, po administered as single dose coadministered with 100 mg of ritonavir; assay type: ADME, organism-based; parameters: dose 62.5 mg, time infinity, route oral; conditions: plasma
How it was run: (§2)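 Healthy male volunteers, fasted. Ritonavir 100 mg given 10 h before and again together with single oral BILR 355 in PEG solution. EDTA plasma sampled predose to 144 h. LC-MS/MS assay after protein precipitation. Noncompartmental analysis, AUC by linear up/log down trapezoidal rule; Vss = CL/F·(MRTp.o. − 1/Ka).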

Homo sapiens [15] = test: Toxicity in healthy human assessed as occurrence of neurological eyelid disorder at 100 mg, po administered as single dose relative to control; assay type: organism-based; conditions: in vivo
[16] = Renal clearance in healthy human at 37.5 mg, po administered as single dose coadministered with 100 mg of ritonavir by high-pressure liquid chromatography-tandem mass spectrometry/mass spectrometry method; assay type: ADME, organism-based, Kidney; conditions: in vivo, read-out: CL_renal (converted)
Homo sapiens [17] = test: Toxicity in healthy human assessed as occurrence of flatulence at 50 mg, po administered as single dose relative to control; assay type: organism-based; conditions: in vivo
Homo sapiens [18] = test: Ratio of AUC (0 to infinity) in human at 12.5 mg, po in presence of 100 mg of ritonavir to AUC (0 to infinity) in human at 12.5 mg, po; assay type: ADME, organism-based; conditions: in vivo
Homo sapiens [19] = test: Toxicity in healthy human assessed as occurrence of aphthous stomatitis at 100 mg, po administered as single dose; assay type: organism-based; conditions: in vivo
[20] = AUC (0 to infinity) in healthy human at 5 mg, po administered as single dose; assay type: ADME, organism-based; parameters: dose 5 mg, route oral, time infinity; conditions: plasma; how it was run: as §1
Homo sapiens [21] = test: Toxicity in healthy human assessed as occurrence of nausea at 75 mg, po administered as single dose relative to control; assay type: organism-based; conditions: in vivo
Homo sapiens [22] = test: Toxicity in healthy human assessed as occurrence of headache at 100 mg, po administered as single dose relative to control; assay type: organism-based; conditions: in vivo
Homo sapiens [23] = test: Toxicity in healthy human assessed as occurrence of fatigue at 75 mg, po administered as single dose coadministered with 100 mg of ritonavir; assay type: organism-based; conditions: in vivo
[24] = Tmax in high fat fed healthy human at 50 mg, po administered as single dose coadministered with 100 mg of ritonavir; assay type: ADME, organism-based; conditions: in vivo
[25] = Apparent volume of distribution at steady state in healthy human at 50 mg, po administered as single dose; assay type: ADME, organism-based; conditions: in vivo, read-out: Vss/F
How it was run: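 Single fasting oral dose of BILR 355 in PEG solution with 200 ml tap water, given to healthy males. Standard breakfast came 60-90 min after the dose. EDTA plasma was sampled predose to 144 h, stored below −18°C and assayed by LC-MS/MS after protein precipitation. Noncompartmental analysis gave Vz/F. Vss/F = CL/F·(MRTp.o. − 1/Ka), with Ka from compartmental modelling.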

Homo sapiens [26] = test: Ratio of Cmax in human at 50 mg, po in presence of 100 mg of ritonavir to Cmax in human at 50 mg, po; assay type: ADME, organism-based; conditions: in vivo
Homo sapiens [27] = test: Toxicity in healthy human assessed as occurrence of headache at 50 mg, po administered as single dose relative to control; assay type: organism-based; conditions: in vivo
Homo sapiens [28] = test: Toxicity in healthy human assessed as occurrence of neurological eyelid disorder at 25 mg, po administered as single dose relative to control; assay type: organism-based; conditions: in vivo
Homo sapiens [29] = test: Toxicity in healthy human assessed as occurrence of nausea at 12.5 mg, po administered as single dose relative to control; assay type: organism-based; conditions: in vivo
[30] = Drug excretion in healthy human urine assessed as unchanged drug at 100 mg, po administered as single dose by high-pressure liquid chromatography-tandem mass spectrometry/mass spectrometry method; assay type: ADME, organism-based; conditions: read-out: Drug uptake
How it was run: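 Urine was collected by weight after one oral dose of BILR 355 in PEG solution in fasted healthy males. Intervals were predose blank, 0-6, 6-24 and 24-72 h, with the bladder voided before each. Aliquots were stored at −20°C and assayed by LC-MS/MS. fe = amount of unchanged drug excreted (Ae) as a percentage of the administered dose.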

[31] = AUC (0 to last) in healthy human at 50 mg, po administered as single dose coadministered with 100 mg of ritonavir; assay type: ADME, organism-based; parameters: dose 50 mg, time 0 - last, route oral; conditions: plasma; how it was run: as §2
Homo sapiens [32] = test: Toxicity in healthy human assessed as occurrence of aphthous stomatitis at 62.5 mg, po administered as single dose coadministered with 100 mg of ritonavir; assay type: organism-based; conditions: in vivo
Homo sapiens [33] = test: Toxicity in healthy human assessed as occurrence of vomiting at 12.5 mg, po administered as single dose relative to control; assay type: organism-based; conditions: in vivo
[34] = Mean residence time in healthy human at 75 mg, po administered as single dose; assay type: ADME, organism-based; conditions: in vivo
[35] = AUC (0 to infinity) in healthy human at 75 mg, po administered as single dose coadministered with 100 mg of ritonavir; assay type: ADME, organism-based; parameters: dose 75 mg, route oral, time infinity; conditions: plasma; how it was run: as §2

CL/F [1]: 3400 mL/min
CL renal [6]: 5.85 mL/min
Ratio (Homo sapiens [7]): 5
half-life [10]: 11.5 h
CL renal [11]: 4.87 mL/min
CL renal [13]: 6.03 mL/min
AUC(0-inf) [14]: 7630 ng·h/mL
CL renal [16]: 4.92 mL/min
Ratio (Homo sapiens [18]): 31
AUC(0-inf) [20]: 36.3 ng·h/mL
Tmax [24]: 6 h
Vd/F [25]: 390 L
Ratio (Homo sapiens [26]): 2.9
dose excreted [30]: 0.816%
AUC(0-t) [31]: 6540 ng·h/mL
MRT [34]: 2.95 h
AUC(0-inf) [35]: 12300 ng·h/mL
SMILES: CCN1c2ncc(CCOc3cc[n+]([O-])c4ccccc34)cc2C(=O)N(C)c2cccnc21 [BILR 355]
Activity (Homo sapiens [2]): 0%
Activity (Homo sapiens [3]): 0%
Activity (Homo sapiens [4]): 0%
Activity (Homo sapiens [5]): 0%
Activity (Homo sapiens [8]): 0%
Activity (Homo sapiens [9]): 0%
Activity (Homo sapiens [12]): 0%
Activity (Homo sapiens [15]): 0%
Activity (Homo sapiens [17]): 0%
Activity (Homo sapiens [19]): 0%
Activity (Homo sapiens [21]): 0%
Activity (Homo sapiens [22]): 0%
Activity (Homo sapiens [23]): 0%
Activity (Homo sapiens [27]): 16.7%
Activity (Homo sapiens [28]): 0%
Activity (Homo sapiens [29]): 0%
Activity (Homo sapiens [32]): 0%
Activity (Homo sapiens [33]): 0%
